This note sets out measurements from ChEMBL document CHEMBL1154114, “7-((4-Substituted)piperazin-1-yl) derivatives of ciprofloxacin: synthesis and in vitro biological evaluation as potential antitumor agents” (Bioorg Med Chem, 2009).

Series [1] can be described thus: Stability in phosphate buffer of pH 7.4 after 6 days. In kind it is physicochemical. To be noted: read-out: Stability. The method, boiled down: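 Compound dissolved at 1 mM in DMSO, diluted with phosphate buffer pH 7.4 to 1 mL, incubated sealed at 37 °C for 6 days. A t0 aliquot was held at 4 °C. HPLC with 280 nm detection and duplicate injections, with expected degradation products as references. Stability is taken as compound peak area over (compound + degradation product) peak area.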

The test system of series [2] is HeLa. Put plainly: Inhibition of human HeLa cell proliferation. In kind it is functional, cell-based.
The test system of series [3] is LoVo. In words: Antitumor activity against human LoVo cells after 5 days by MTT assay. To be noted: 120 h. In kind it is functional, cell-based. The method, boiled down: (§1)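 Five human cancer lines (prostate PC-3, glioblastoma U373-MG, colorectal LoVo, NSCLC A549, breast MCF-7) plated at 10⁴ to 3×10⁴ cells/mL depending on cell type, allowed 24 h to attach, then cultured 120 h with or without drug at nine concentrations. MTT reduction to formazan read at 570 nm (reference 630 nm).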

Series [4] in a line: Antitumor activity against human U373MG cells after 5 days by MTT assay. In kind it is functional, cell-based, U-373MG ATCC. Particulars: U373 MG, 120 h. The essentials:
as §1
(In general: Formazan colour is commonly taken as a measure of viable cells.)

The subject of series [5] is A549. In words: Antitumor activity against human A549 cells after 5 days by MTT assay. In kind it is functional, cell-based. Particulars: A549, 120 h. The method, boiled down: as §1
Series [6] has as its system MCF7. In words: Antitumor activity against human MCF7 cells after 5 days by MTT assay. In kind it is functional, cell-based. Particulars: MCF7, 120 h. The method, boiled down: as §1
Series [7] relates to PC-3. In words: Antitumor activity against human PC3 cells after 5 days by MTT assay. Particulars: PC-3, 120 h. In kind it is functional, cell-based. The essentials:
as §1

Series [8] in a line: Toxicity in ip dosed B6D2F1 mouse assessed as maximum tolerated dose after 28 days. To be noted: in vivo. In kind it is organism-based. The method, boiled down:
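Healthy mice, three per group, each given a single ip dose and observed for up to 28 days. The MTD index is the highest single dose given without causing any deaths in the group.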

Series [9] is described as follows: Inhibition of mouse NIH/3T3 cell proliferation by MTT assay. In kind it is cell-based. Particulars: NIH3T3.

As to `CCCCCCCCCCCCCCCC(=O)N1CCN(c2cc3c(cc2F)c(=O)c(C(=O)O)cn3C2CC2)CC1`, in series [1], the remaining at 144 h turned out to be 100%.

Regarding `NC1CCN(c2nc3c(cc2F)c(=O)c(C(=O)O)cn3-c2ccc(F)cc2F)C1` (stereo not given) [TOSUFLOXACIN], the IC50 (usually the concentration needed to halve the response being measured) in series [2] is 32 µM.

As to `CC(C)(C)C(=O)N1CCN(c2cc3c(cc2F)c(=O)c(C(=O)O)cn3C2CC2)CC1`, the IC50 in [3] turned out to be 93 µM; in series [4], 67 µM; in [5] it was 509 µM; in [6], 85 µM; in [7], 246 µM.

With `O=C(O)c1cn(C2CC2)c2cc(N3CCN(C(=O)Cc4ccccc4)CC3)c(F)cc2c1=O`, the IC50 in series [3] came to 41 µM; in series [4], 34 µM; in [5], 29 µM; in series [6], 32 µM; in [7] it was 243 µM.

In the case of `CCCCCCC(=O)N1CCN(c2cc3c(cc2F)c(=O)c(C(=O)O)cn3C2CC2)CC1`, the IC50 in [3] came out at 793 µM; in series [4] it was 729 µM; in [5], 808 µM; in series [6], 754 µM; in [7], 779 µM. Further, in series [1], the remaining at 144 h was determined as 100%. Further, the MTD (in general, the highest dose tested that stayed within the study's limit of toxicity) at 672 h in [8] was more than 80 mg/kg.

For the compound `CCCCCCCCCCCCCC(=O)OCC(=O)N1CCN(c2cc3c(cc2F)c(=O)c(C(=O)O)cn3C2CC2)CC1`, the IC50 in series [3] was 766 µM; in series [4] it was 748 µM; in [5], 742 µM; in [6] it was 828 µM; in series [7] it was 745 µM.

With `C[C@@H]1CN(c2c(F)c(N)c3c(=O)c(C(=O)O)cn(C4CC4)c3c2F)C[C@H](C)N1` [SPARFLOXACIN], the IC50 in series [9] was 122 µM; in series [2], 265 µM.

For the compound `CCCCOC(=O)N1CCN(c2cc3c(cc2F)c(=O)c(C(=O)O)cn3C2CC2)CC1`, the concentration for half-maximal inhibition (IC50) in series [3] turned out to be 52 µM; in series [4], 31 µM; in [5], 42 µM; in [6], 14 µM; in series [7] it was 9 µM. Moreover, the remaining at 144 h in [1] stood at 100%. In [8], the MTD at 672 h was more than 80 mg/kg.

Regarding `CCCCCCCCCCC(=O)OCC(=O)N1CCN(c2cc3c(cc2F)c(=O)c(C(=O)O)cn3C2CC2)CC1`, the IC50 in series [3] was 828 µM; in series [4], more than 1000 µM; in series [5] it was more than 1000 µM; in series [6], 816 µM.

With `CCCCCCCCCCCCCC(=O)N1CCN(c2cc3c(cc2F)c(=O)c(C(=O)O)cn3C2CC2)CC1`, the half-inhibitory concentration (IC50) amounted to 101 µM in series [3]; 205 µM in series [4]; 56 µM in series [5]; 96 µM in series [6]; 94 µM in series [7].

On to `CCCC(=O)N1CCN(c2cc3c(cc2F)c(=O)c(C(=O)O)cn3C2CC2)CC1`, for which the IC50 in series [3] was 148 µM; in [4] it was 104 µM; in series [5], 697 µM; in series [6] it was 172 µM; in series [7], 85 µM.

On to `O=C(O)c1cn(C2CC2)c2cc(N3CCN(C(=O)CO)CC3)c(F)cc2c1=O`, for which the IC50 in series [3] amounted to 408 µM; in series [4], 294 µM; in [5] it was 456 µM; in series [6], 985 µM; in [7] it was 433 µM.

For `CCCC(=O)OCC(=O)N1CCN(c2cc3c(cc2F)c(=O)c(C(=O)O)cn3C2CC2)CC1`, the IC50 in [3] is 613 µM; in [4] it was 586 µM; in series [5], 456 µM; in series [6] it was 1000 µM; in [7], 715 µM. The remaining at 144 h in series [1] was 100%.

As for `CCCCCCCCCCCC(=O)N1CCN(c2cc3c(cc2F)c(=O)c(C(=O)O)cn3C2CC2)CC1`, the IC50 in series [3] worked out at 45 µM; in series [4] it was 18 µM; in series [5], 7 µM; in series [6], 108 µM; in series [7], 4 µM.

`CCC(=O)N1CCN(c2cc3c(cc2F)c(=O)c(C(=O)O)cn3C2CC2)CC1`: the IC50 in [3] was determined as 306 µM; in series [4] it was 279 µM; in series [5], 402 µM; in [6], 727 µM; in [7], 352 µM.

With `CCCCCCCCC(=O)N1CCN(c2cc3c(cc2F)c(=O)c(C(=O)O)cn3C2CC2)CC1`, the IC50 worked out at 30 µM in series [3]; 24 µM in series [4]; 6 µM in series [5]; 26 µM in [6]; 7 µM in series [7].

For the compound `CC(=O)OCC(=O)N1CCN(c2cc3c(cc2F)c(=O)c(C(=O)O)cn3C2CC2)CC1`, the IC50 was found to be 268 µM in series [3]; 99 µM in [4]; 373 µM in series [5]; 279 µM in [6]; 176 µM in series [7].

As to `CCCCCCCCCOC(=O)N1CCN(c2cc3c(cc2F)c(=O)c(C(=O)O)cn3C2CC2)CC1`, the half-inhibitory concentration (IC50) in series [3] came out at 30 µM; in series [4], 283 µM; in [5] it was 38 µM; in [6], 35 µM; in series [7], 30 µM.

For `CCCCCCCCCC(=O)OCC(=O)N1CCN(c2cc3c(cc2F)c(=O)c(C(=O)O)cn3C2CC2)CC1`, the IC50 in [3] came out at 317 µM; in [4], 291 µM; in [5] it was 273 µM; in series [6], 353 µM; in [7], 416 µM.

Take `CCCCCCCCCCCCOC(=O)N1CCN(c2cc3c(cc2F)c(=O)c(C(=O)O)cn3C2CC2)CC1`: the IC50 came to 347 µM in [3]; 94 µM in series [4]; 273 µM in [5]; 200 µM in [6]; 217 µM in series [7].

Regarding `CCCCCC(=O)OCC(=O)N1CCN(c2cc3c(cc2F)c(=O)c(C(=O)O)cn3C2CC2)CC1`, the IC50 in series [3] was 27 µM; in [4] it was 28 µM; in [5], 20 µM; in [6] it was 72 µM; in series [7] it was 14 µM. Further, the remaining at 144 h in series [1] is more than 99%.

With `CCCCCCCCOC(=O)N1CCN(c2cc3c(cc2F)c(=O)c(C(=O)O)cn3C2CC2)CC1`, the IC50 in [3] amounted to 43 µM; in [4] it was 79 µM; in [5], 21 µM; in series [6], 23 µM; in series [7], 24 µM. In series [1], the remaining at 144 h is 100%. For the same compound, the MTD at 672 h in series [8] is more than 80 mg/kg.

For the compound `CCCCCCCCC(=O)OCC(=O)N1CCN(c2cc3c(cc2F)c(=O)c(C(=O)O)cn3C2CC2)CC1`, the half-maximal inhibitory concentration (IC50) in series [3] stood at 267 µM; in [4], 272 µM; in series [5], 216 µM; in series [6], 255 µM; in series [7], 257 µM.

For `CCCCCCCCCCCC(=O)OCC(=O)N1CCN(c2cc3c(cc2F)c(=O)c(C(=O)O)cn3C2CC2)CC1`, the IC50 in series [3] was determined as 39 µM; in series [4], 49 µM; in series [5], 15 µM; in series [6] it was 621 µM; in [7] it was 3 µM. The remaining at 144 h in [1] is more than 98%.

Consider `CCCCCCCCCCOC(=O)N1CCN(c2cc3c(cc2F)c(=O)c(C(=O)O)cn3C2CC2)CC1`, for which the IC50 was found to be 32 µM in [3]; 401 µM in series [4]; 44 µM in series [5]; 20 µM in series [6]; 24 µM in [7].

As to `CCCCCCCC(=O)OCC(=O)N1CCN(c2cc3c(cc2F)c(=O)c(C(=O)O)cn3C2CC2)CC1`, the IC50 in [3] is 29 µM; in series [4], 53 µM; in series [5], 16 µM; in series [6] it was 818 µM; in series [7], 23 µM. The remaining at 144 h in series [1] is more than 97%.

Consider `CCCCCCCCCCCCCCCC(=O)OCC(=O)N1CCN(c2cc3c(cc2F)c(=O)c(C(=O)O)cn3C2CC2)CC1`, for which the IC50 in [3] stood at 75 µM; in series [4], 119 µM; in series [5], 112 µM; in series [6], 56 µM; in [7] it was 30 µM.

For `CCCCCCCCCC(=O)N1CCN(c2cc3c(cc2F)c(=O)c(C(=O)O)cn3C2CC2)CC1`, the IC50 amounted to 7 µM in series [3]; 5 µM in series [4]; 3 µM in series [5]; 20 µM in [6]; 4 µM in [7]. In addition, in series [1], the remaining at 144 h came to 100%. Further, the MTD at 672 h in [8] was more than 80 mg/kg.

For the compound `CCn1cc(C(=O)O)c(=O)c2cc(F)c(N3CCNC(C)C3)c(F)c21` (stereo not given) [LOMEFLOXACIN], the values for the IC50 in series [9] and in [2] were 483 µM and 410 µM, respectively.

Turning to `CCOC(=O)N1CCN(c2cc3c(cc2F)c(=O)c(C(=O)O)cn3C2CC2)CC1`, the IC50 was 272 µM in series [3]; 228 µM in series [4]; more than 1000 µM in series [5]; 455 µM in [6]; 385 µM in series [7]. In addition, the remaining at 144 h in series [1] was 100%. Further, the MTD at 672 h in [8] is more than 80 mg/kg.

As for `CCCCC(=O)N1CCN(c2cc3c(cc2F)c(=O)c(C(=O)O)cn3C2CC2)CC1`, the half-inhibitory concentration (IC50) in series [3] came out at 87 µM; in series [4] it was 86 µM; in [5], 64 µM; in [6], 316 µM; in series [7], 73 µM.

Turning to `COc1c(N2CCNC(C)C2)c(F)cc2c(=O)c(C(=O)O)cn(C3CC3)c12` (stereo not given) [GATIFLOXACIN], inhibition in series [2] was half-maximal at 400 µM (IC50).

For `CC(=O)N1CCN(c2cc3c(cc2F)c(=O)c(C(=O)O)cn3C2CC2)CC1`, the IC50 in series [3] was determined as 323 µM; in series [4] it was 535 µM; in [5], 584 µM; in series [6], 803 µM; in [7], 680 µM.
